Laboratory results published in ChEMBL document CHEMBL3351505, “Ultrasound-assisted synthesis of novel 1,2,3-triazoles coupled diaryl sulfone moieties by the CuAAC reaction, and biological evaluation of them as antioxidant and antimicrobial agents” (Eur J Med Chem, 2014).
Values after ≈ are worked out from the molar mass of the structure shown. Active and inactive are the calls of the source. The calls are words filed in the database; no cut-off is given here.

What was measured:
[1] = Antioxidant activity assessed as DPPH free radical scavenging activity by spectrophotometric assay; format: physicochemical
Summary of the method: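 Sample solutions at several concentrations were added to 0.004% DPPH in methanol and incubated 60 min in the dark. Absorbance was read at 517 nm against a blank. Inhibition % = (A_blank − A_sample)/A_blank × 100, where the control contained all reagents except the test compound.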

[2] = tested on: Pseudomonas aeruginosa; assay: Antibacterial activity against Pseudomonas aeruginosa ATCC 27953 using 100 uL of test compound after 24 hrs by agar well diffusion method; format: functional
Summary of the method: (§1)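 Agar well diffusion. Nutrient agar was spread with bacterial suspension at 1×10⁸ CFU/mL, and 10 mm wells were cut. Wells were loaded with compound solution made at 200 mg per 1 mL DMSO. Plates were incubated 24 h at 37 °C and inhibition zones were measured. DMSO served as the negative control.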

[3] = tested on: Candida albicans; assay: Antifungal activity against Candida albicans NRRL Y-477 after 48 hrs by two fold serial dilution method; format: functional
Summary of the method: (§2)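 Two-fold serial broth dilution in a suitable broth, run only on compounds giving inhibition zones of at least 16 mm. Final concentrations were […]. Each 5 mL received 0.1 mL inoculum and was incubated 48 h at 28 °C. MIC was the lowest concentration without growth.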

[4] = tested on: Escherichia coli; assay: Antibacterial activity against Escherichia coli ATCC 25922 using 100 uL of test compound after 24 hrs by agar well diffusion method; format: functional; summary of the method: as §1
[5] = tested on: Escherichia coli; assay: Antibacterial activity against Escherichia coli ATCC 25922 after 24 hrs by two fold serial dilution method; format: functional
[6] = tested on: Staphylococcus aureus; assay: Antibacterial activity against Staphylococcus aureus ATCC 29213 using 100 uL of test compound after 24 hrs by agar well diffusion method; format: functional; summary of the method: as §1
[7] = tested on: Klebsiella pneumoniae; assay: Antibacterial activity against Klebsiella pneumoniae ATCC 13883 using 100 uL of test compound after 24 hrs by agar well diffusion method; format: functional; summary of the method: as §1
[8] = tested on: Priestia megaterium; assay: Antibacterial activity against Bacillus megaterium ATCC 9885 after 24 hrs by two fold serial dilution method; format: functional
[9] = tested on: Priestia megaterium; assay: Antibacterial activity against Bacillus megaterium ATCC 9885 using 100 uL of test compound after 24 hrs by agar well diffusion method; format: functional; summary of the method: as §1
[10] = tested on: Candida albicans; assay: Antifungal activity against Candida albicans NRRL Y-477 using 100 uL of test compound after 48 hrs by agar well diffusion method; format: functional
Summary of the method: as §1, with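 “Sabouraud dextrose” for “Nutrient”, “yeast or fungal” for “bacterial”, “1×10⁶” for “1×10⁸”, “48” for “24”, “28” for “37”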

[11] = tested on: Saccharomyces cerevisiae; assay: Antifungal activity against Saccharomyces cerevisiae using 100 uL of test compound after 48 hrs by agar well diffusion method; format: functional
Summary of the method: as §1, with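 “Sabouraud dextrose” for “Nutrient”, “yeast or fungal” for “bacterial”, “1×10⁶” for “1×10⁸”, “48” for “24”, “28” for “37”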

[12] = tested on: Micrococcus luteus; assay: Antibacterial activity against Sarcina lutea using 100 uL of test compound after 24 hrs by agar well diffusion method; format: functional; summary of the method: as §1
[13] = tested on: Saccharomyces cerevisiae; assay: Antifungal activity against Saccharomyces cerevisiae after 48 hrs by two fold serial dilution method; format: functional; summary of the method: as §2
[14] = tested on: Bacillus subtilis; assay: Antibacterial activity against Bacillus subtilis ATCC 6633 using 100 uL of test compound after 24 hrs by agar well diffusion method; format: functional; summary of the method: as §1
[15] = tested on: Bacillus subtilis; assay: Antibacterial activity against Bacillus subtilis ATCC 6633 after 24 hrs by two fold serial dilution method; format: functional
[16] = tested on: Aspergillus niger; assay: Antifungal activity against Aspergillus niger after 48 hrs by two fold serial dilution method; format: functional; summary of the method: as §2
[17] = tested on: Staphylococcus aureus; assay: Antibacterial activity against Staphylococcus aureus ATCC 29213 after 24 hrs by two fold serial dilution method; format: functional
[18] = tested on: Klebsiella pneumoniae; assay: Antibacterial activity against Klebsiella pneumoniae ATCC 13883 after 24 hrs by two fold serial dilution method; format: functional
[19] = tested on: Pseudomonas aeruginosa; assay: Antibacterial activity against Pseudomonas aeruginosa ATCC 27953 after 24 hrs by two fold serial dilution method; format: functional
[20] = tested on: Micrococcus luteus; assay: Antibacterial activity against Sarcina lutea after 24 hrs by two fold serial dilution method; format: functional
[21] = tested on: Aspergillus niger; assay: Antifungal activity against Aspergillus niger using 100 uL of test compound after 48 hrs by agar well diffusion method; format: functional
Summary of the method: as §1, with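 “Sabouraud dextrose” for “Nutrient”, “yeast or fungal” for “bacterial”, “1×10⁶” for “1×10⁸”, “48” for “24”, “28” for “37”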

IC50 [1] [µg/mL] | MIC ([3]; NRRL Y-477, 48 h) [µg/mL] | MIC ([5]; ATCC 25922, 24 h) [µg/mL] | MIC ([8]; ATCC 9885, 24 h) [µg/mL] | MIC [13] | MIC [15] | MIC [16] [µg/mL] | MIC ([17]; ATCC 29213, 24 h) [µg/mL] | MIC [19] | MIC [20] [µg/mL] | Compound | diameter of the inhibition zone (DIZ) [2] [mm] | diameter of the inhibition zone (DIZ) [4] [mm] | diameter of the inhibition zone (DIZ) [6] [mm] | diameter of the inhibition zone (DIZ) [7] [mm] | diameter of the inhibition zone (DIZ) [9] [mm] | diameter of the inhibition zone (DIZ) [10] [mm] | diameter of the inhibition zone (DIZ) [11] [mm] | diameter of the inhibition zone (DIZ) [12] [mm] | diameter of the inhibition zone (DIZ) [14] [mm] | diameter of the inhibition zone (DIZ) [21] [mm] | further results
500 (≈ 950 µM) | 200 (≈ 380 µM) | 200 (≈ 380 µM) | 200 (≈ 380 µM) | 200 µg/mL (≈ 380 µM) | inactive | 50 (≈ 95 µM) | 200 (≈ 380 µM) | 100 µg/mL (≈ 190 µM) | 200 (≈ 380 µM) | O=C(Cn1cc(CC(O)c2ccc(S(=O)(=O)c3ccccc3)cc2)nn1)c1ccc(Br)cc1 (centres undefined) | 25 | 22 | 22 | 24 | 19 | 20 | 17 | 20 | 14 | 30 | MIC ([18]; ATCC 13883, 24 h): 100 µg/mL (≈ 190 µM)
275 (≈ 403 µM) | 200 (≈ 293 µM) | – | 200 (≈ 293 µM) | 200 µg/mL (≈ 293 µM) | – | 50 (≈ 73.2 µM) | 100 (≈ 146 µM) | inactive | 200 (≈ 293 µM) | O=C(Cn1cc(COC(Cc2cn(CC(=O)c3ccc(F)cc3)nn2)c2ccc(S(=O)(=O)c3ccccc3)cc2)nn1)c1ccc(F)cc1 (centres undefined) | 15 | 14 | 26 | 16 | 17 | 22 | 19 | 20 | 19 | 32 | MIC [5]: inactive; MIC ([15]; ATCC 6633, 24 h): 200 µg/mL (≈ 293 µM); MIC ([18]; ATCC 13883, 24 h): 200 µg/mL (≈ 293 µM)
600 (≈ 1300 µM) | – | – | – | inactive | – | 50 (≈ 108 µM) | 200 (≈ 433 µM) | 200 µg/mL (≈ 433 µM) | 200 (≈ 433 µM) | CC(O)(Cc1cn(CC(=O)c2ccccc2)nn1)c1ccc(S(=O)(=O)c2ccccc2)cc1 (centres undefined) | 19 | 14 | 18 | 13 | 15 | 15 | 14 | 22 | 19 | 32 | MIC [3]: inactive; MIC [5]: inactive; MIC [8]: inactive; MIC ([15]; ATCC 6633, 24 h): 200 µg/mL (≈ 433 µM); MIC [18]: inactive
600 (≈ 992 µM) | 200 (≈ 331 µM) | 200 (≈ 331 µM) | 200 (≈ 331 µM) | inactive | inactive | 25 (≈ 41.3 µM) | – | 200 µg/mL (≈ 331 µM) | 200 (≈ 331 µM) | CC(Cc1cn(Cc2ccccc2)nn1)(OCc1cn(Cc2ccccc2)nn1)c1ccc(S(=O)(=O)c2ccccc2)cc1 (centres undefined) | 19 | 18 | 14 | 15 | 17 | 16 | 14 | 17 | 14 | 34 | MIC [17]: inactive; MIC [18]: inactive
